Experimental data reported in ChEMBL document CHEMBL3352363, “1,4-disubstituted-[1,2,3]triazolyl-containing analogues of MT-II: design, synthesis, conformational analysis, and biological activity” (J Med Chem, 2014).
pEC50: −log10 of the molar value. Where a SMILES comes first, the peptide text is derived from it. Bridges are numbered along the chain shown (N, C = ends). Triazole bridges read from a SMILES are 1,4-linked. [ ]: non-standard residue; d: D form. Lys(N3) = [N-]=[N+]=NCCCC[C@H](N)C(=O)O; Nle = CCCC[C@H](N)C(=O)O; Pra = C#CC[C@H](N)C(=O)O

Key:
Type in all cases: functional, cell-based
Melanocortin receptor 4 = Melanocortin receptor 4 (Mus musculus, UniProt P56450); experiment: Activity at mouse MC4R expressed in HEK293 cells assessed as cAMP accumulation by CRE/beta-galactosidase reporter gene assay
In short: (§1)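 Stably transfected HEK-293 cells transiently transfected with 4 μg CRE/β-galactosidase reporter, 5000–15000 cells plated on collagen-treated wells overnight. Lysates frozen −80 °C; ONPG substrate at 37 °C, OD405 normalized to protein (OD595).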

Melanocortin receptor 3 = Melanocortin receptor 3 (Mus musculus, UniProt P33033); experiment: Activity at mouse MC3R expressed in HEK293 cells assessed as cAMP accumulation by CRE/beta-galactosidase reporter gene assay; in short: as §1
Melanocortin receptor 5 = Melanocortin receptor 5 (Mus musculus, UniProt P41149); experiment: Activity at mouse MC5R expressed in HEK293 cells assessed as cAMP accumulation by CRE/beta-galactosidase reporter gene assay; in short: as §1
[1] = biological target: Melanocyte-stimulating hormone receptor (Mus musculus, UniProt Q01727); experiment: Activity at mouse MC1R expressed in HEK293 cells assessed as cAMP accumulation by CRE/beta-galactosidase reporter gene assay; in short: as §1
Sequence of Melanocyte-stimulating hormone receptor (Q01727 whole entry): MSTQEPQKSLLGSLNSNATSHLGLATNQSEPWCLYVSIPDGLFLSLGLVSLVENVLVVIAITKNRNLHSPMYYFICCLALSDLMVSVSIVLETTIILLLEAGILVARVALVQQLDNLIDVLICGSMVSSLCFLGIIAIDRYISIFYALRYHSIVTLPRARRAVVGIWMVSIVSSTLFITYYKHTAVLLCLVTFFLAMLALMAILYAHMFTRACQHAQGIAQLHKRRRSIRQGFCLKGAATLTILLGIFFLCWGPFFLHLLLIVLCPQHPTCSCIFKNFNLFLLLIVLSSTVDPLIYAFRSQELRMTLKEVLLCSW

Sequence of Melanocortin receptor 3 (P33033 whole entry): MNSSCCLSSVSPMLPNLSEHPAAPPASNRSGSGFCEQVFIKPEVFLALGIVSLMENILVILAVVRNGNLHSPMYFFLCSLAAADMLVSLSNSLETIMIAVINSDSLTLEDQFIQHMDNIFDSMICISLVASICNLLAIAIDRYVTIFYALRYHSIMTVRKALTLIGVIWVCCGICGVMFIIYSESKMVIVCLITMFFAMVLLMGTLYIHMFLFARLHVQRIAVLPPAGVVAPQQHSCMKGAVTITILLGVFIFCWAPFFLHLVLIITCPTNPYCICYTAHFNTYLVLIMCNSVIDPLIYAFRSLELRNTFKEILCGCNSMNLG
Sequence of Melanocortin receptor 4 (P56450 whole entry): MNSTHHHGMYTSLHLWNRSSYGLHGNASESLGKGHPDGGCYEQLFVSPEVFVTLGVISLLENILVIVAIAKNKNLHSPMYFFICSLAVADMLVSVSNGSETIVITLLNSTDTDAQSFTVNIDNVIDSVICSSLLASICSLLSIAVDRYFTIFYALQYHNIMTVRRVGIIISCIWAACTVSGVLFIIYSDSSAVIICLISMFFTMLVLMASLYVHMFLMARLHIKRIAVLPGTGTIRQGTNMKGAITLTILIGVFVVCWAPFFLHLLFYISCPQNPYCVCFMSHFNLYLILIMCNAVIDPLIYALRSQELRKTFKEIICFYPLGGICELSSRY
Sequence of Melanocortin receptor 5 (P41149 whole entry): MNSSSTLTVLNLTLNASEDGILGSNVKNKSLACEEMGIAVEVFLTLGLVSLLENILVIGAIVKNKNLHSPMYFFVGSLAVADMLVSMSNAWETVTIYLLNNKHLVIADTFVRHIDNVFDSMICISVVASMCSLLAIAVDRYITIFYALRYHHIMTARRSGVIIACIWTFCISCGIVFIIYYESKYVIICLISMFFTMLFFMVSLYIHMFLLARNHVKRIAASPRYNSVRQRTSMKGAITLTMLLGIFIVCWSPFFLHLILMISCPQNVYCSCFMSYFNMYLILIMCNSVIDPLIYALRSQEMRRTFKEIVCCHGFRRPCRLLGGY

CCCC[C@H](NC(C)=O)C(=O)N[C@@H](CC(=O)O)C(=O)N[C@@H](Cc1c[nH]cn1)C(=O)N[C@H](Cc1ccccc1)C(=O)N[C@@H](CCCN=C(N)N)C(=O)N[C@@H](Cc1c[nH]c2ccccc12)C(=O)N[C@@H](CCCCN)C(N)=O
pEC50 (Melanocortin receptor 4): 9.68
pEC50 (Melanocortin receptor 3): 8.96

C#CC[C@H](NC(=O)[C@H](Cc1c[nH]c2ccccc12)NC(=O)[C@H](CCCNC(=N)N)NC(=O)[C@@H](Cc1ccccc1)NC(=O)[C@H](Cc1cnc[nH]1)NC(=O)[C@H](CCCCN=[N+]=[N-])NC(=O)[C@H](CCCC)NC(C)=O)C(N)=O
pEC50 (Melanocortin receptor 5): 8.72

CCCCCC[C@H](NC(=O)[C@H](Cc1c[nH]c2ccccc12)NC(=O)[C@H](CCCNC(=N)N)NC(=O)[C@@H](Cc1ccccc1)NC(=O)[C@H](Cc1cnc[nH]1)NC(=O)[C@H](CN=[N+]=[N-])NC(=O)[C@H](CCCC)NC(C)=O)C(N)=O
pEC50 (Melanocortin receptor 4): 9.85
pEC50 [1]: 9.28
pEC50 (Melanocortin receptor 3): 8.88
pEC50 (Melanocortin receptor 5): 9.89

CCCC[C@H](NC(C)=O)C(=O)N[C@H]1Cc2cn(nn2)CCCC[C@@H](C(N)=O)NC(=O)[C@H](Cc2c[nH]c3ccccc23)NC(=O)[C@H](CCCNC(=N)N)NC(=O)[C@@H](Cc2ccccc2)NC(=O)[C@H](Cc2cnc[nH]2)NC1=O
pEC50 (Melanocortin receptor 4): 8.79
pEC50 [1]: 8.29
pEC50 (Melanocortin receptor 3): 8.50
pEC50 (Melanocortin receptor 5): 8.71

CCCC[C@H](NC(C)=O)C(=O)N[C@H]1CCc2cn(nn2)CCC[C@@H](C(N)=O)NC(=O)[C@H](Cc2c[nH]c3ccccc23)NC(=O)[C@H](CCCNC(=N)N)NC(=O)[C@@H](Cc2ccccc2)NC(=O)[C@H](Cc2cnc[nH]2)NC1=O
pEC50 (Melanocortin receptor 4): 9.66
pEC50 [1]: 9.96
pEC50 (Melanocortin receptor 3): 9.54
pEC50 (Melanocortin receptor 5): 9.47

CCCC[C@H](NC(C)=O)C(=O)N[C@H]1CCCc2cn(nn2)CC[C@@H](C(N)=O)NC(=O)[C@H](Cc2c[nH]c3ccccc23)NC(=O)[C@H](CCCNC(=N)N)NC(=O)[C@@H](Cc2ccccc2)NC(=O)[C@H](Cc2cnc[nH]2)NC1=O
pEC50 (Melanocortin receptor 4): 10.29
pEC50 [1]: 10.00
pEC50 (Melanocortin receptor 3): 9.68
pEC50 (Melanocortin receptor 5): 10.38

CCCC[C@H](NC(C)=O)C(=O)N[C@H]1CCCCc2cn(nn2)C[C@@H](C(N)=O)NC(=O)[C@H](Cc2c[nH]c3ccccc23)NC(=O)[C@H](CCCNC(=N)N)NC(=O)[C@@H](Cc2ccccc2)NC(=O)[C@H](Cc2cnc[nH]2)NC1=O
pEC50 [1]: 10.06
pEC50 (Melanocortin receptor 3): 9.70

CCCC[C@H](NC(C)=O)C(=O)N[C@H]1CCCn2cc(nn2)CC[C@@H](C(N)=O)NC(=O)[C@H](Cc2c[nH]c3ccccc23)NC(=O)[C@H](CCCNC(=N)N)NC(=O)[C@@H](Cc2ccccc2)NC(=O)[C@H](Cc2cnc[nH]2)NC1=O
pEC50 (Melanocortin receptor 4): 9.07
pEC50 [1]: 9.15
pEC50 (Melanocortin receptor 3): 8.72
pEC50 (Melanocortin receptor 5): 8.73

CCCC[C@H](NC(C)=O)C(=O)N[C@H]1CCn2cc(nn2)CCC[C@@H](C(N)=O)NC(=O)[C@H](Cc2c[nH]c3ccccc23)NC(=O)[C@H](CCCNC(=N)N)NC(=O)[C@@H](Cc2ccccc2)NC(=O)[C@H](Cc2cnc[nH]2)NC1=O
pEC50 (Melanocortin receptor 4): 10.32
pEC50 [1]: 10.13
pEC50 (Melanocortin receptor 3): 9.70
pEC50 (Melanocortin receptor 5): 10.35

CCCC[C@H](NC(C)=O)C(=O)N[C@H]1Cn2cc(nn2)CCCC[C@@H](C(N)=O)NC(=O)[C@H](Cc2c[nH]c3ccccc23)NC(=O)[C@H](CCCNC(=N)N)NC(=O)[C@@H](Cc2ccccc2)NC(=O)[C@H](Cc2cnc[nH]2)NC1=O
pEC50 (Melanocortin receptor 4): 9.85
pEC50 [1]: 9.28
pEC50 (Melanocortin receptor 3): 9.22

CCCC[C@H](NC(C)=O)C(=O)N[C@H]1CCc2cn(nn2)CC[C@@H](C(N)=O)NC(=O)[C@H](Cc2c[nH]c3ccccc23)NC(=O)[C@H](CCCNC(=N)N)NC(=O)[C@@H](Cc2ccccc2)NC(=O)[C@H](Cc2cnc[nH]2)NC1=O
pEC50 (Melanocortin receptor 4): 9.85
pEC50 [1]: 9.49
pEC50 (Melanocortin receptor 3): 9.20
pEC50 (Melanocortin receptor 5): 9.82

CCCC[C@H](NC(C)=O)C(=O)N[C@H]1CCn2cc(nn2)CC[C@@H](C(N)=O)NC(=O)[C@H](Cc2c[nH]c3ccccc23)NC(=O)[C@H](CCCNC(=N)N)NC(=O)[C@@H](Cc2ccccc2)NC(=O)[C@H](Cc2cnc[nH]2)NC1=O
pEC50 (Melanocortin receptor 4): 10.17
pEC50 [1]: 9.70
pEC50 (Melanocortin receptor 3): 9.54
pEC50 (Melanocortin receptor 5): 10.15

CCCC[C@H](NC(C)=O)C(=O)N[C@H]1CCCCn2cc(nn2)C[C@@H](C(N)=O)NC(=O)[C@H](Cc2c[nH]c3ccccc23)NC(=O)[C@H](CCCNC(=N)N)NC(=O)[C@@H](Cc2ccccc2)NC(=O)[C@H](Cc2cnc[nH]2)NC1=O (Ac-[Nle][Lys(N3)]H[dF]RW[Pra]-NH2; triazole 2-7)
pEC50 (Melanocortin receptor 4): 9.24
pEC50 [1]: 9.07
pEC50 (Melanocortin receptor 3): 8.43
pEC50 (Melanocortin receptor 5): 8.75
